Data published in ChEMBL document CHEMBL2380204, “Discovery of a new HIV-1 inhibitor scaffold and synthesis of potential prodrugs of indazoles” (Bioorg Med Chem Lett, 2013).
≈ marks a conversion by molar mass, not a printed value.

How the values were obtained:
[1] = tested on: Plasma; experiment: Prodrug activation in 80% phosphate buffered human plasma assessed as compound remaining after 40 mins at pH 7.4; assay type: cell-free; conditions: pH 7.4, 40 min
How it was run: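 Incubated in phosphate-buffered 80% human plasma at pH 7.4 and 37 °C. Percent of compound remaining measured at 40 min, along with time-dependent formation of the parent indazole.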

[2] = Aqueous solubility in phosphate buffer at pH 7.4; assay type: physicochemical
How it was run: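 Aqueous solubility measured in phosphate buffer at pH 7.4 as a preliminary screen. Reported in µM.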

[3] = Chemical stability in phosphate buffer after 40 mins at pH 7.4; assay type: physicochemical; conditions: pH 7.4, 40 min
How it was run: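 Compound incubated in phosphate buffer at pH 7.4 and 37 °C for 40 min. Hydrolysis monitored.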

[4] = tested on: Human immunodeficiency virus 1; experiment: Antiviral activity against 0.0005 MOI Human immunodeficiency virus 1 NL43 infected in human MT4 cells assessed as protection against virus-induced cytopathicity after 4 days by WST1 assay; assay type: functional, organism-based; conditions: Human immunodeficiency virus 1, NL43, MT4, 96 h
How it was run: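 Antiviral EC50 defined as 50% effective concentration. Values are the mean of two experiments, with SD normally under 20%.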

[5] = Therapeutic index, ratio of TC50 for human MT4 cells to EC50 for Human immunodeficiency virus 1 NL43 infected in human MT4 cells; assay type: cell-based; conditions: read-out: TI
How it was run: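 Index calculated as TC50/EC50. TC50 and EC50 are each the mean of two experiments.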

[6] = Cytotoxicity against human MT4 cells by WST1 assay; assay type: cell-based; conditions: read-out: TC50 (the source's name)
How it was run: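 TC50 defined as 50% toxic concentration. Values are the mean of two experiments, with SD normally under 20%.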

[7] = Metabolic stability in mouse liver microsomes after 40 mins by LC-MS/MS analysis; assay type: ADME, Microsome; conditions: read-out: Stability

| Stability [1] | solubility [2] | Stability [3] | remaining at 40 min [7] | SMILES | EC50 [4] | selectivity ratio [5] | CC50 [6] |
| --- | --- | --- | --- | --- | --- | --- | --- |
| Stable | 66 µM (≈ 32.3 µg/mL) | – | – | O=C(O)c1ccccc1C(=O)OCn1ncc2cc(Nc3ncc(-c4ccc(Cl)cc4)o3)ccc21 | – | – | – |
| 35% | 60 µM (≈ 26.5 µg/mL) | Stable | – | O=C(O)CCC(=O)OCn1ncc2cc(Nc3ncc(-c4ccc(Cl)cc4)o3)ccc21 | – | – | – |
| – | – | – | – | O=[N+]([O-])c1ccc(N2CCCC(Nc3ccc4[nH]ncc4c3)C2)c(F)c1 (configuration not stated) | 13 µM | 10 | – |
| – | – | – | – | COc1cccc(-c2nc(Nc3ccc4[nH]ncc4c3)c3c(F)cccc3n2)c1 | 11 µM | 10 | – |
| – | – | – | – | O=C(NCc1ccc([N+](=O)[O-])cc1F)Nc1ccc2[nH]ncc2c1 | 6 µM | 15 | – |
| – | – | – | 9% | c1ccc(-c2cnc(Nc3ccc4[nH]ncc4c3)o2)cc1 | 2 µM | > 45 | > 90 µM |
| – | – | – | – | Clc1ccccc1-c1cnc(Nc2ccc3[nH]ncc3c2)o1 | 9 µM | > 11 | > 100 µM |
| – | – | – | – | Clc1cccc(-c2cnc(Nc3ccc4[nH]ncc4c3)o2)c1 | 54 µM | > 1.9 | > 100 µM |
| – | 0.2 µM (≈ 0.0621 µg/mL) | – | 83% | Clc1ccc(-c2cnc(Nc3ccc4[nH]ncc4c3)o2)cc1 | 3 µM | > 30 | > 90 µM |
| – | – | – | – | COc1ccccc1-c1cnc(Nc2ccc3[nH]ncc3c2)o1 | 100 µM | > 1 | > 100 µM |
| – | – | – | – | COc1cccc(-c2cnc(Nc3ccc4[nH]ncc4c3)o2)c1 | 2 µM | > 45 | > 90 µM |
| – | – | – | – | COc1ccc(-c2cnc(Nc3ccc4[nH]ncc4c3)o2)cc1 | 100 µM | > 1 | > 100 µM |
| – | – | – | – | c1cc2[nH]ncc2cc1Nc1ncc(-c2ccc3c(c2)OCO3)o1 | 2.7 µM | 31 | 83 µM |
| – | – | – | – | COc1cc(-c2cnc(Nc3ccc4[nH]ncc4c3)o2)ccc1Cl | 1.5 µM | 53 | 80 µM |
| – | – | – | – | Clc1ccc(-c2cnc(Nc3ccc4[nH]ncc4c3)o2)cc1Cl | 35 µM | > 2.9 | > 100 µM |
| – | – | – | – | COc1ccc(-c2cnc(Nc3ccc4[nH]ncc4c3)o2)cc1OC | 0.42 µM | 50 | 21 µM |
